The nature of data set [1]: Toxicity in human Calu6 cells xenografted po dosed BALB/c mouse assessed as body weight change administered qd for 11 days. As to conditions: in vivo. Background: A xenograft is tissue or cells of one species grown in another, often human tumour cells in immunodeficient mice.
The test system of data set [2] is Calu-6. Kind of data set: Antitumor activity against human Calu6 cells xenografted in BALB/c mouse assessed as tumor growth inhibition at 80 mg/kg, po qd for 11 days. Further details: dose 80 mg/kg. The format is functional, organism-based. Summed up:
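Female Balb/c nude mice carried s.c. flank Calu-6 xenografts, 5.0×10⁶ cells in Hanks' solution. At 200 mm³, mice were randomized into 4 groups (n = 5): vehicle, 150 mg/kg, sunitinib 80 mg/kg, or both. Each group dosed orally once daily for 11 days. Volume = 1/2 × long × short². Inhibition from volume change against control.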

For data set [3], the system named is HUVEC. Kind of data set: Antiangiogenic activity in HUVEC assessed as inhibition of VEGF-induced cell proliferation after 4 days. As to conditions: Homo sapiens, 96 h. The format is functional, cell-based. Put shortly:
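HUVECs maintained in RPMI1640 with 10% FCS, 50 μg/mL heparin and ECGS, then seeded at 3000 cells/well in RPMI1640 with 5% FCS and 20 ng/mL VEGF, with compound at serially diluted concentrations. Incubated at 37 °C, 5% CO₂. Read-out is Cell Counting Kit-8, absorbance at 450 nm. Inhibition = (1−T/C)×100 against untreated control.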

The subject of data set [4] is Calu-6. The data set is described as follows: Antiangiogenic activity in human Calu6 cells xenografted in BALB/c mouse assessed as microvessel density reduction at 300 mg/kg, po after 11 days by immunohistochemical staining method. The format is functional. Also noted: scale not given: the % may be the effect or the level left. Summed up:
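Female Balb/c nude mice given Calu-6 cells s.c. in the flank, 5.0×10⁶ cells per mouse. Dosing was oral, once daily for 11 days, starting once tumors reached 150 mm³. Tumors taken 24 h after the last dose and frozen-sectioned from the mid-portion. Vessels stained with anti-mouse CD31 and counted by image analysis. Density decrease expressed against control.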

In a further data set the test system is HCT-116. Kind of data set: Antiproliferative activity against human HCT116 cells. The format is cell-based.
Data set [5] in a line: Clearance in mouse liver microsome at 5 uM after 60 mins by LC-MS/MS analysis. The class given is ADME. As to conditions: liver microsomes, read-out: CLH. Put shortly: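 Test compound at 5 µM incubated with mouse liver microsomes, 1.0 mg protein/mL, in 50 mM potassium phosphate pH 7.4 at 37 °C. Started by adding NADPH generating system (glucose 6-phosphate 3.2 mM, β-NADP 2.6 mM, MgCl2 6.5 mM). Substrate depletion measured against internal standard. Intrinsic clearance is the first-order decay constant normalized to protein.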
For orientation: Liver microsomes are a subcellular fraction often used to study metabolism.

Data set [6] concerns HUVEC. The data set is described as follows: Selectivity ratio of IC50 for human HCT116 cells to IC50 for HUVEC cells.
For data set [7], the target named is Vascular endothelial growth factor receptor 2 (Homo sapiens, UniProt P35968). The data set is described as follows: Inhibition of VEGFR2.
Sequence of Vascular endothelial growth factor receptor 2 (P35968 whole entry): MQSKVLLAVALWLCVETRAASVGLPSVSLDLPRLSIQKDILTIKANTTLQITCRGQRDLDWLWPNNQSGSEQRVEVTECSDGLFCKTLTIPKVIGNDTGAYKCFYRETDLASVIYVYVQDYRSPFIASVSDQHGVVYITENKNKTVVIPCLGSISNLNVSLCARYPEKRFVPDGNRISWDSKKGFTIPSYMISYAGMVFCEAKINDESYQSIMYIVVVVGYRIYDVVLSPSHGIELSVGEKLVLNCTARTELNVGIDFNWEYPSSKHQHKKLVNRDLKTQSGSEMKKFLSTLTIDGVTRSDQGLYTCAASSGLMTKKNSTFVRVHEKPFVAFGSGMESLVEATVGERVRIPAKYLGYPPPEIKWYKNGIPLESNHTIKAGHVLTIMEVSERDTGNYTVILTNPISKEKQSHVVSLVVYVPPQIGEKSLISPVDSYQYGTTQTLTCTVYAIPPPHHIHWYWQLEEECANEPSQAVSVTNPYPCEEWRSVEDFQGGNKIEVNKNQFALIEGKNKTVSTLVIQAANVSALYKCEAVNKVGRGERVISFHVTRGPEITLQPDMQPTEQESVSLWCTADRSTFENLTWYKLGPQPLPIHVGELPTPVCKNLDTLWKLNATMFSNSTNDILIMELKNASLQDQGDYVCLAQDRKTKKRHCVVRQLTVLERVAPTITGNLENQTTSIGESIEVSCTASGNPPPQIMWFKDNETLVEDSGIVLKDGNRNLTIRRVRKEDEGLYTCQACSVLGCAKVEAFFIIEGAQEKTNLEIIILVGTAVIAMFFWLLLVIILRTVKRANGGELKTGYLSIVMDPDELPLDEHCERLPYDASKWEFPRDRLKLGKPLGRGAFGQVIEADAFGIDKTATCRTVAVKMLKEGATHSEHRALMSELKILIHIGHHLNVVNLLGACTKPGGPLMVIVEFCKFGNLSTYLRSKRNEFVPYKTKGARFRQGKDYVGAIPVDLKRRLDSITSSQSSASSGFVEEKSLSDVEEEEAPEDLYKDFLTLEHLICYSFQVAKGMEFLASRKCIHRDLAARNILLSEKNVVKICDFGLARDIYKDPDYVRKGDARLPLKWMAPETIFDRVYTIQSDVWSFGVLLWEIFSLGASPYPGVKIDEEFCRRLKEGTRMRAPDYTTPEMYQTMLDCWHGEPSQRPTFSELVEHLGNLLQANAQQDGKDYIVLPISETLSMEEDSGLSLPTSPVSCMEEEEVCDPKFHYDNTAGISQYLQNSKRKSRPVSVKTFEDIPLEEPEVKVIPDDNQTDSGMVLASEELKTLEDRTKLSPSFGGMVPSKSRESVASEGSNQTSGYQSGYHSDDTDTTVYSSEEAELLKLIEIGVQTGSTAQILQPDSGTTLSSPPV
Data set [8] deals with Calu-6. The data set is described as follows: Antitumor activity against human Calu6 cells xenografted in BALB/c mouse assessed as tumor growth inhibition at 600 mg/kg, po for 11 days relative to control. The class given is functional. The conditions noted are these: Calu-6, 264 h, read-out: TGI. Summed up: (§1)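 Calu-6 cells in Hanks' balanced salt solution implanted s.c. in the flank of female Balb/c nude mice, 5.0×10⁶ per mouse. Oral dosing once daily for 11 days, starting at tumor volume 150 mm³. Volume = 1/2 × long × short². Tumor growth inhibition taken from change in volume of the treated group against change in controls.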

Data set [9] is described as follows: Solubility of the compound in fasted state simulated intestinal fluid at 10 mM after 2 hrs by HPLC-UV analysis. The format is physicochemical. Put shortly:
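Triplicate samples made from 10 mM DMSO stocks. DMSO evaporated (1 h), residue dissolved in FaSSIF and shaken 2 h. Solutions filtered, filtrate analysed by UV or HPLC-UV against a four-point calibration curve from the stocks. Result in µg/mL.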

Data set [10] in a line: Lipophilicity, log D of the compound at pH 7. The class given is physicochemical. As to conditions: buffer.
Data set [11] relates to Calu-6. Kind of data set: Antitumor activity against human Calu6 cells xenografted in BALB/c mouse assessed as tumor growth inhibition at 300 mg/kg, po for 11 days relative to control. The format is functional. The conditions noted are these: Calu-6, 264 h, read-out: TGI. Summed up: as §1
[12] abbreviates: dose 600 mg/kg, in the assay text read “600 mg/kg” for “300 mg/kg”.

Molecules are shown by their SMILES. Converted amounts (≈) assume the structure as drawn. The source made the active and inactive calls. The rule behind the calls is not given here.

We go through four compounds from ChEMBL document CHEMBL1949587 (Bioorg Med Chem, 2012).

By IC50 is commonly meant the concentration at which inhibition is half-maximal. As usually defined, the solubility is how much of the substance goes into solution per volume. In general, logD refers to lipophilicity at a set pH, counting ionised and neutral species.

With `CCN(CC)CCNC(=O)c1c(C)[nH]c(/C=C2\C(=O)Nc3ccc(F)cc32)c1C` [SUNITINIB], the MTD at 264 h in data set [1] was 80 mg/kg. In addition, in the data set with Calu-6 [2], the TGI entry was “Active”.

Turning to `COc1ccc(C(N)=O)cc1COc1ccc(Cl)cc1`, the IC50 in the data set on HUVEC [3] is 0.66 µM; in the data set on HCT-116 it was over 50 µM; in data set [7], over 50 µM. For the same compound, the Activity in the data set with Calu-6 [4] (setting [12]) is given as 27%. Also, the microsomal CLint at 5 µM in data set [5] was 97 µL/min/mg. Besides, the “Ratio IC50” value in the data set with HUVEC [6] is reported as over 75. Further, the inhibition in vivo at 600 mg/kg in the data set with Calu-6 [8] is 62%.

In [9], `COc1ccc(C(N)=O)cc1/C=C/c1ccc(Cl)cc1` registered a solubility at 2 h, 10000 µM of 16 µg/mL (≈ 55.6 µM). In addition, the IC50 in the data set with HUVEC [3] was 0.087 µM; in the data set on HCT-116, 7.1 µM; in [7], over 50 µM. For the same compound, the logD in data set [10] was determined as 4. In addition, the Activity in the data set with Calu-6 [4] (dose 300 mg/kg) is 60%. Besides, the inhibition in vivo at 300 mg/kg with Calu-6 [11] amounted to 71%. Moreover, the microsomal CLint at 5 µM in data set [5] turned out to be 110 µL/min/mg. Also, the “Ratio IC50” value in the data set on HUVEC [6] is listed as 82.

Take `COc1ccc(C(N)=O)cc1COc1ccc(Cl)c(C)c1`: the IC50 with HUVEC [3] was 0.64 µM; in the data set with HCT-116, over 50 µM; in data set [7], over 50 µM. In addition, the Activity in the data set on Calu-6 [4] (setting [12]) worked out at 0%. Moreover, in [5], the microsomal CLint at 5 µM was determined as 414 µL/min/mg. Besides, the “Ratio IC50” value with HUVEC [6] is listed as over 78. Besides, in the data set on Calu-6 [8], the inhibition in vivo at 600 mg/kg stood at 14%.
